The subject of assay [1] is HFF. The assay can be described thus: Compound was tested for antiviral activity against human cytomegalovirus (HCMV) by plaque reduction assay using HFF cells. It is filed as functional, cell-based. A digest of the protocol:
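HCMV plaque reduction assay in HFF cells, run in duplicate. Value reported as IC50. Highest concentration tested 10 or 100.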
(In general: In a plaque reduction assay, fewer plaques than in the control indicate reduced infectivity or spread.)

Assay [2] can be described thus: Compound was tested for inhibition activity of human oral carcinoma cell line (KB ) cells in quadruplicate assay. Format: functional, cell-based. A digest of the protocol: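 KB cell growth inhibition was run in quadruplicate wells and reported as IC50, meaning the concentration that halves growth. Values marked > indicate that 50% inhibition was not reached at the highest concentration tested.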

Assay [3] has as its system HFF. The assay can be described thus: Compound was tested for visual cytotoxicity on human foreskin fibroblasts (HFF) cells. It is filed as functional, cell-based. A digest of the protocol: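 Cytotoxicity in HFF cells scored visually at the time HCMV plaques were counted. Results from duplicate experiments.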
The test system of a further assay is Human alphaherpesvirus 1. Description: Compound was tested for antiviral activity against herpes simplex virus type 1 (HSV-1). It is filed as functional, organism-based. A digest of the protocol:
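HSV-1 activity read by ELISA in quadruplicate wells, with the plaque assay used for the DHPG control. Value reported as IC50. Top concentration tested 10 or 100.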

Assay [4] deals with HFF. The assay can be described thus: Compound was tested for antiviral activity against human cytomegalovirus (HCMV) by yield reduction assay using HFF cells. Format: functional. A digest of the protocol:
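HCMV yield reduction assay in HFF cells, run in duplicate. Value reported as IC90. Highest concentration tested 10 or 100.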

This note sets out measurements from ChEMBL document CHEMBL1133755, “Synthesis of fluorosugar analogues of 2,5,6-trichloro-1-(beta-D-ribofuranosyl)benzimidazole as antivirals with potentially increased glycosidic bond stability” (J Med Chem, 2000).

Structures are written as SMILES.

One may read the IC50 as the concentration needed to halve the response being measured. Read a low IC50 as higher potency. As usually defined, the IC90 is the concentration needed for an effect of 90%. Read a low IC90 as an effect from little substance.

As to `OC[C@H]1O[C@@H](n2cnc3cc(Cl)c(Cl)cc32)[C@H](F)[C@@H]1O`, the IC50 (in the assay with HFF [1]; in assay [2]; in the assay on HFF [3]; in the assay with Human alphaherpesvirus 1) was > 100 µM throughout.
With `O[C@H]1[C@H](OC(c2ccccc2)(c2ccccc2)c2ccccc2)[C@@H](COC(c2ccccc2)(c2ccccc2)c2ccccc2)O[C@H]1n1c(Cl)nc2cc(Cl)c(Cl)cc21`, the IC50 in the assay with HFF [1] was > 10 µM; in assay [2] it was > 100 µM; in the assay with HFF [3], > 100 µM; in the assay on Human alphaherpesvirus 1, > 100 µM.
For `Clc1cc2nc(Cl)n([C@@H]3O[C@H](COC(c4ccccc4)(c4ccccc4)c4ccccc4)[C@@H](OC(c4ccccc4)(c4ccccc4)c4ccccc4)[C@@H]3OC(c3ccccc3)(c3ccccc3)c3ccccc3)c2cc1Cl`, the IC50 in the assay with HFF [1] was > 10 µM; in assay [2], > 100 µM; in the assay on HFF [3] it was > 100 µM; with Human alphaherpesvirus 1, > 100 µM.
Regarding `OC[C@H]1O[C@@H](n2c(Cl)nc3cc(Cl)c(Cl)cc32)[C@@H](F)[C@@H]1O`, the IC50 was 8 µM in the assay with HFF [1], 60 µM in assay [2], 32 µM with HFF [3] and 50 µM in the assay on Human alphaherpesvirus 1. In addition, the 90% effect level in the assay with HFF [4] (IC90) was put at 8 µM.
As for `OC[C@H]1O[C@@H](n2c(Br)nc3cc(Cl)c(Cl)cc32)[C@H](F)[C@@H]1O`, the IC50 with HFF [1] is 17 µM; in assay [2], 80 µM; in the assay on HFF [3], 100 µM; in the assay with Human alphaherpesvirus 1, > 100 µM.
In assay [2], `O=C(OC[C@H]1O[C@@H](n2c(Cl)nc3cc(Cl)c(Cl)cc32)[C@@H](F)[C@@H]1OC(=O)c1ccccc1)c1ccccc1` showed a concentration for half-maximal inhibition (IC50) of 100 µM.
With `CC(C)Nc1nc2cc(Cl)c(Cl)cc2n1[C@@H]1O[C@H](CO)[C@@H](O)[C@H]1F`, the IC50 (in the assay with HFF [1]; in assay [2]; in the assay with HFF [3]; in the assay with Human alphaherpesvirus 1) was > 100 µM each time.
`OC[C@H]1O[C@@H](n2c(Cl)nc3cc(Cl)c(Cl)cc32)C(O)[C@@H]1F` (stereo not given in full): the IC50 with HFF [1] was 9.4 µM; in assay [2], > 100 µM; in the assay with HFF [3] it was 40 µM; with Human alphaherpesvirus 1, > 100 µM. The molecule further showed an IC90 in the assay with HFF [4] of 13 µM.
As to `OC[C@H]1O[C@@H](n2c(Br)nc3cc(Cl)c(Cl)cc32)[C@H](O)[C@@H]1O`, the concentration for half-maximal inhibition (IC50) in assay [2] was > 100 µM. For the same molecule, in the assay on HFF [4], the 90% effect level (IC90) was put at 0.2 µM.
Taken in the same sequence, the figures for `OC[C@H]1O[C@@H](n2c(Cl)nc3cc(Cl)c(Cl)cc32)[C@H](O)[C@@H]1O` were 210 µM and 1.4 µM.
Taken in the same sequence, the figures for `OC[C@H]1O[C@@H](n2cnc3cc(Cl)c(Cl)cc32)[C@H](O)[C@@H]1O` [DICHLORORIBOBENZIMIDAZOLE] were 36 µM and 19 µM.
`Nc1nc2c(ncn2COC(CO)CO)c(=O)[nH]1` [GANCICLOVIR]: the IC50 (in assay [2]; with HFF [3]) was > 100 µM each time. In the assay on HFF [4], the IC90 was found to be 1.6 µM.
